Vif inh = HIV Vif self-association inhibitors, primary screen, imaging, HEK293T, single point; actives 0.35% (n = 340,000); inhibition, % at 7.49 µM; HEK293T cells, Vif self-association by quenched fluorescence, 24 h; in the data active = inhibition above about 50%, passing the limit was not always enough; inconclusive = no clear call, values can overlap the other calls; inactive = below about 31%
CAL PDZ FP-1 = CAL PDZ peptide-binding inhibitors, primary screen, biochemical, fluorescence polarization, Cer-tagged CAL PDZ, HTS | Golgi-associated PDZ and coiled-coil motif-containing protein (Homo sapiens), Q9HD26 | purified CAL PDZ, TMR-peptide fluorescence polarization, 1 h | inhibition, % at 20 µM | actives 0.02% (n = 330,000) | AID 504414, 2011;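 active = highest replicate inhibition of at least 40%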;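 also: plate controls were DMSO neutral control wells for no effect and unlabeled competitor peptide control wells for full effect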
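Assay system – tagged CAL PDZ protein CerCALP, purified · Timing – 1 h at RT · Compound – single point, 20 µM · Measured by – fluorescence polarization from S- and P-plane intensities, G-factor corrected · Evaluation – inhibition from polarization loss · Probe or stimulus – TMR reporter peptide T*-PRC34 · Buffer or medium – pH 7.4 phosphate-saline buffer, reducing agent, detergent, IgG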
CAL PDZ FP-2 = untagged CAL PDZ binding inhibitors, primary screen, biochemical, fluorescence polarization, HTS; purified CAL PDZ, TMR-peptide fluorescence polarization, 1 h; inhibition, % at 24.9 µM; actives 0.92% (n = 300,000); AID 602252, 2012;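 active = mean inhibition of at least 30% with at least half of replicates also reaching 30%; inconclusive = no clear call, values can overlap the other calls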;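 also: 0% = DMSO neutral control and 100% = excess unlabeled competitor peptide PRC23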
PvdQ acylase = P. aeruginosa PvdQ acylase inhibitors, primary screen, biochemical, fluorescence, plate reader and imaging, single point. purified PvdQ acylase. AID 488965, 2010. PvdQ acylase [Pseudomonas aeruginosa LESB58]. actives 0.063% (n = 340,000). inhibition, % at 10 µM; in the data active = inhibition above about 30%, passing the limit was not always enough; inconclusive = no clear call, values can overlap the other calls;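 also: 0% = vehicle neutral wells and 100% = reference inhibitor wells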
Glyco luc inh = increase of ERlucT glycosylation luciferase signal, primary screen, N-linked glycosylation inhibitor project, D54 ERlucT cells, luminescence, set 2; D54 ERlucT glycosylation luciferase reporter, 24 h; percent of 100 nM tunicamycin response; reporter increase, % at 12.5 µM; actives 0.23% (n = 360,000);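 active = mean luciferase reporter signal, scaled so untreated is 0 and the glycosylation-blocking control 100, at or above a set limit in every replicate; inconclusive = mean reaches the limit but not every replicate does; inactive = mean below the limit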;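 also: luciferase carries N-glycosylation sites so blocking glycosylation raises the light; 0% = median of neutral control wells and 100% = median of 100 nM tunicamycin wells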
CDK5 inh = inhibitors of human CDK5/p35 kinase, primary screen, biochemical, single concentration. actives 0.01% (n = 330,000). inhibition, % at 10 µM. Recombinant CDK5/p35, ADP-Glo luminescence, 60 min. Cyclin-dependent kinase 5 (Homo sapiens) + Cyclin-dependent kinase 5 activator 1 (Homo …;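 active = highest replicate inhibition of at least 50% and at least 75% of replicates reaching 50%; inconclusive = only one of the two criteria met; inactive = both criteria failed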;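 also: plate controls were DMSO neutral control for no effect and GW8510 at 10 µM for full effect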
Target sequence (Q00535 whole entry, looked up): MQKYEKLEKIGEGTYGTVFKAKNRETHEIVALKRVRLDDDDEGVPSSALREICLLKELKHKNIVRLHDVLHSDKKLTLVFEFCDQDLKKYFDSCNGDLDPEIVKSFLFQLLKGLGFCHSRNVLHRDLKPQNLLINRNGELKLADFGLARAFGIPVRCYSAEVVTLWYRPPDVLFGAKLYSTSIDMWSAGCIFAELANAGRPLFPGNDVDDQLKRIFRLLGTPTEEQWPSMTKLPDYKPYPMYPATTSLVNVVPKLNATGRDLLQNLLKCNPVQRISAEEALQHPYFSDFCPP
Target sequence (Q15078 whole entry, looked up): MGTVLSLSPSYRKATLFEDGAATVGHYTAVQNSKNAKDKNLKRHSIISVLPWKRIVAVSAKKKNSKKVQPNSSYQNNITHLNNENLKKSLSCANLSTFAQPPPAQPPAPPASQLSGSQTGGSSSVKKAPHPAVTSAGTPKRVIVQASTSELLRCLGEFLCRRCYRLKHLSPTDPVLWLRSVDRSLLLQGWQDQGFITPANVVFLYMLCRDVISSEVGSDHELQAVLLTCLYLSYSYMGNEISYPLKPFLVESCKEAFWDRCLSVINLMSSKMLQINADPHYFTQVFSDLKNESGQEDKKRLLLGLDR
* = called active by the depositor; ? = inconclusive; nt = no result shown; + = active, no number. Sampled rows, rich in hits. Any-hit rate of the full collection: about 1.4%.

SMILES	Vif inh	CAL PDZ FP-1	CAL PDZ FP-2	PvdQ acylase	Glyco luc inh	CDK5 inh
CCSc1nnc(NC(=O)CN2C(=O)NC3(CCCC3)C2=O)s1	19.9	0.4	78.1*	-6.6	0.8	-1.4
CC(C)CCN1C(=O)c2ccc(C(=O)Nc3ccccn3)cc2C1=O	-2.2	-1.8	-1.0	-14.2	1.2	-3.8
Cc1ccc(C(=O)N/N=C\c2ccccn2)cn1	-11.7	-0.8	+	-8.0	5.6	-0.4
O=C(CN1C(=O)c2ccccc2C1=O)N1CCN(c2ccccc2)CC1	4.6	-0.8	39.7*	-16.9	-1.3	0.0
O=C(NNS(=O)(=O)c1ccccc1)c1ccccc1-n1cccc1	9.5	-1.0	41.4*	-6.8	1.2	1.7
Cc1ccc(S(=O)(=O)Nc2ccccc2C(=O)N2CCN(C)CC2)cc1	30.9	0.9	43.9*	-0.3	2.2	0.4
CN(C)c1ccc(-n2cccc2/C=C/[N+](=O)[O-])cc1	-1.5	-5.0	-1.4	-8.7	64.1*	1.7
Cc1cc2c(=Cc3ccc(N(C)C)cc3)c3ccccc3n2[n+]1C	-24.1	7.5	-4.9	10.7	66.4*	6.0
O=C(Nc1ccc(S(=O)(=O)Nc2ncccn2)cc1)C1CC(=O)N(c2ccc(Cl)cc2)C1 (stereo unspecified)	56.3*	-3.6	-3.6	-12.1	1.0	-0.4
COc1ccccc1/C=N/NC(=O)c1cc2c(OC)c(OC)ccc2[nH]1	8.5	1.4	-0.4	0.9	33.8*	-0.6
CC(=O)Nc1cccc(-c2csc(C(O)c3ccccc3)n2)c1 (stereo unspecified)	17.7	nt	nt	nt	1.6	nt
Cc1cc([N+](=O)[O-])ccc1NC(=O)c1csc(C)c1C	4.1	-3.5	-3.0	-6.5	-5.6	-3.7
O=C(c1ccc(C(F)(F)F)cc1)C1CCCN(C(=O)Cn2cnnn2)C1 (stereo unspecified)	-4.5	-2.7	-0.3	-4.3	5.0	-0.1
Cc1ccc(C(=O)CSc2nnc(C3CC3)n2C2CC2)s1	-1.9	-0.4	63.0*	-18.2	-3.9	-1.1
COc1ccccc1C(=O)Nc1ccc2c(c1)nc(CN1CCCCC1)n2C	1.0	-1.0	70.8*	-15.9	-3.9	-0.9
CC(=O)c1ccc(OC2(C)CCN(Cc3csc4ccccc34)C2)cc1 (stereo unspecified)	-6.3	nt	nt	nt	-2.3	nt
CN1C(=O)/C(=C\c2ccc(OC(=O)c3ccco3)cc2)SC1=S	17.8	-0.8	56.8*	-11.2	2.4	1.9
O=c1[nH]c(=S)[nH]c2c1C(c1ccc(Br)cc1)c1c([nH]c(=S)[nH]c1=O)O2	4.2	nt	31.0*	-8.7	1.3	nt
Clc1ccc(-c2nc3ccc(Br)cn3c2Cc2cccc(Cl)c2)cc1	nt	nt	nt	nt	1.1	nt
Cc1ccc(Nc2nc(N)nc(CN3CCN(Cc4ccc5c(c4)OCO5)CC3)n2)cc1Cl	-13.9	-2.4	nt	-13.5	0.8	-0.5
CC(=O)c1ccc(-c2ccc(C(=O)NCC(c3ccc(F)cc3)N3CCOCC3)o2)cc1 (stereo unspecified)	15.3	-4.7	142.4*	-9.5	2.0	-2.6
Nc1ccccc1SCC(=O)Nc1ccc(N2CCOCC2)cc1	57.5*	-1.3	-7.8	-12.3	4.9	-0.8
CCC(C)(C)NC(=O)CN(Cc1cccs1)C(=O)CCC(=O)Nc1nccs1	0.5	-2.8	-0.5	-8.2	2.4	-0.2
O=C(c1cccc(C(F)(F)F)c1)C1CCCN(C(=O)CCn2cnnn2)C1 (stereo unspecified)	13.9	-4.7	52.5*	-11.9	4.1	-1.1
NC(c1ccncc1)c1ccc(Cl)cc1 (stereo unspecified)	1.4	nt	nt	nt	-0.1	nt
SMILES	Vif inh	CAL PDZ FP-1	CAL PDZ FP-2	PvdQ acylase	Glyco luc inh	CDK5 inh
Cc1ccc(-n2nc3c(c2NC(=O)c2ccco2)CS(=O)(=O)C3)cc1	1.6	-0.5	-2.7	-20.2	1.0	-13.3
CC1(C(=O)Nc2ccc(F)cc2F)CCN1C(=O)CCC1CCCC1 (stereo unspecified)	-10.7	nt	nt	nt	-0.1	nt
Cc1ccc(S(=O)(=O)N(C)C)cc1NC(=O)C(C)OC(=O)C1CCC1 (stereo unspecified)	11.8	-4.1	8.4	-8.3	0.4	1.0
Brc1ccc(-n2cnc(-c3ccccc3)c2)cc1	-1.6	-2.9	51.3*	1.8	-9.4	1.4
O=C(O)Cn1c2ccccc2c2n[nH]c(=S)nc21	6.3	-1.1	7.3	12.7	-2.2	4.9
Cc1ccnc(N/C=C(\C#N)c2nc(-c3cccc(Br)c3)cs2)c1	91.1*	-0.3	-2.2	-4.4	-1.9	-2.5
COc1ccccc1-c1csc(NC(=O)c2ccc(N3C(=O)CCC3=O)cc2)n1	-6.1	-3.6	1.1	-2.6	-0.3	-1.3
CC(=O)NC(c1ccc(F)c(F)c1)c1nc(-c2ccccc2)cs1 (stereo unspecified)	3.5	nt	nt	nt	-1.0	nt
CCN(CCO)Cc1csc2ccc(Cl)cc12	6.3	-0.6	-5.4	-6.4	1.8	2.0
CC1CCCCC1NC(=O)COC(=O)COc1ccccc1F (stereo unspecified)	2.8	0.1	-1.0	-1.0	0.8	-0.4
CCc1ccccc1N(CC(=O)O)S(C)(=O)=O	43.3	nt	43.5*	-18.4	0.4	0.2
CN(C)c1ccc(N=C/C=C2\N(C)c3ccccc3C2(C)C)cc1	14.7	0.8	1.3	-16.7	-9.1	-2.1
CC1CN(C(=S)Nc2ccccc2)CC(C)O1 (stereo unspecified)	0.1	-0.6	-1.7	-2.4	1.0	-1.6
